Assay outcomes: PubChem BioAssay, several laboratories
Rows were chosen to be rich in hits. Some 2.7% of all compounds tested hit in one or more screens of this group.
MC4R ag barr – agonists of human melanocortin 4 receptor (MC4R) beta-arrestin; P32245; U2OS MC4R beta-arrestin complementation, luminescence; percent of melanotan II response, DMSO zero; activation, % at 8.9 µM; actives 0.98% (n = 360,000); AID 540308;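 active means activation above a per-plate cutoff, the mean activation of sample wells on that plate plus 3 SD, cut at about 8% in these data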
NR2E3 ag-1 – NR2E3 (human) agonism. GST-NR2E3/biotin-RetCOR TR-FRET, 1536-well. inhibition of corepressor binding, % at 4.78 µM. actives 0.12% (n = 320,000);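 active means percent inhibition above the cutoff of mean plus 3 SD of all tested compounds, set per screening campaign, cut at about 20% in these data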;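 further: 0% = DMSO wells and 100% = biotin wells as full block of FRET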
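Assay system: NR2E3–RetCOR corepressor complex. Quantity: 1.35 nM GST-NR2E3. Buffer or medium: pH 7.5 Tris-based buffer. Reagent: biotinylated RetCOR corepressor at 7 nM final. Schedule: 5 h at 4 °C. Detection: TR-FRET, emission read at 617 and 671 nm. Replicates: one well per compound, singlicate testing.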
MC4R antag cAMP – blocks human MC4R cAMP signaling; actives 0.48% (n = 360,000); AID 540295; inhibition, % at 6.5 µM; P32245; MC4R-expressing cells, MTII-stimulated cAMP, LANCE TR-FRET;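 active means inhibition above its plate's cutoff, the mean of tested wells on that plate plus 3 SD, cut at about 29% in these data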;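 further: 0% = Melanotan II alone and 100% = Melanotan II plus saturating MCL0020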
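Material – human MC4R-expressing U2OS cells · Repeats – no replicates · Detection – TR-FRET with Eu-cAMP and labeled anti-cAMP, 671 nm · Times – compound 30 min, challenge 1 h, detection 1 h · Compound – single nominal compound dose of 6.5 µM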
PG9 Ab binder – small molecules binding HIV-1 gp120 antibody PG9; actives 0.43% (n = 360,000); inhibition, % at 6.7 µM; AID 624416; TR-FRET gp120-PG9 antibody binding; in the data active means inhibition above about 8.5%
Rev-erbA mod – modulators of human Rev-erb alpha DNA binding; AID 1259318; P20393; Rev-erbα–FITC-DNA binding, fluorescence polarization, 90 min; activity, % at 10 µM; actives 0.79% (n = 370,000);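 active means activity above about 14%, limit read from the data; passing the limit was not always enough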;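 further: 0% = DMSO wells with 35 nM protein and 100% = DMSO wells with 750 nM protein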
NR2E3 ag-2 – activates human NR2E3 receptor; Q9Y5X4; CHO-S Gal4-NCOR/VP16-NR2E3 two-hybrid, luciferase; inhibition of corepressor binding, % at 3.98 µM; actives 0.35% (n = 360,000); AID 602229;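 active means inhibition above the mean of all tested compounds plus 3 SD, cut at about 70% in these data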;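 further: 0% = DMSO with NR2E3 transfected cells and 100% = cells lacking NR2E3 construct; higher means lower luciferase signal from less NR2E3 corepressor binding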
MC4R barr conf – human MC4R beta-arrestin agonism confirmation. shares compounds with MC4R ag barr. U2OS MC4R beta-arrestin recruitment, luminescence; scaled DMSO 0%, Melanotan II 100%. activation, % at 8.9 µM. actives 31% (n = 2,400);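 active means mean activation across replicates above the hit cutoff set in the earlier primary screen, cut at about 8% in these data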
MOR-DOR barr ag – counter-screen for MC4R agonists: agonists of mu-delta opioid heterodimer; shares compounds with MC4R ag barr; U2OS PathHunter beta-arrestin, beta-gal luminescence; percent of deltorphin B response, DMSO zero; activation, % at 9.2 µM; actives 5.8% (n = 2,400); AID 602194;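 active means mean activation across replicates exceeds the hit threshold derived in the earlier primary screen, cut at about 18% in these data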;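 further: 100% = deltorphin B at 0.9 µM final and 0% = DMSO alone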
Target sequence (P35372 whole entry, looked up): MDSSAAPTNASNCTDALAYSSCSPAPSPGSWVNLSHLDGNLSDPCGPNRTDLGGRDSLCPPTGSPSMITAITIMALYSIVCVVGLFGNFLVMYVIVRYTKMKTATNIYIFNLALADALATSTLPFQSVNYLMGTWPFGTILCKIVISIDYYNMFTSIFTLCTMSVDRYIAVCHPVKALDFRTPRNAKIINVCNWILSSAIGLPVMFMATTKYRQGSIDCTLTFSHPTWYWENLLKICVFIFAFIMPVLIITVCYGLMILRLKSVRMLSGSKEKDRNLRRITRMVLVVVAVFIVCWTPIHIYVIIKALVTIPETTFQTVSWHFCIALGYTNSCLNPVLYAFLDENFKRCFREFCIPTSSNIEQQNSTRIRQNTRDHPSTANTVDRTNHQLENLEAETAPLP
Target sequence (P41143 whole entry, looked up): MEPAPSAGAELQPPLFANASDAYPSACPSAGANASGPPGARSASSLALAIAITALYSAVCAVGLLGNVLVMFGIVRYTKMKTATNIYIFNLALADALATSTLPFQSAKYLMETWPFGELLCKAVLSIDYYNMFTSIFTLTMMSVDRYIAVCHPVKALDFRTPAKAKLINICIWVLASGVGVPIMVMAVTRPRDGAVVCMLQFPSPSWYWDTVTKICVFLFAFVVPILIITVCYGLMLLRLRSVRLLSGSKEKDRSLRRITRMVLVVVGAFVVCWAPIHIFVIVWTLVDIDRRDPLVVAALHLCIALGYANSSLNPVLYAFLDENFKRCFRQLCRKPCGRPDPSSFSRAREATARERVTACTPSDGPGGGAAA
The depositor's hits bear a star; x = not tested or not shown.

SMILES	MC4R ag barr	NR2E3 ag-1	MC4R antag cAMP	PG9 Ab binder	Rev-erbA mod	NR2E3 ag-2	MC4R barr conf	MOR-DOR barr ag
Cc1ccc(-c2csc(NC(=O)CSc3nnc4c(n3)[nH]c3ccccc34)n2)cc1	16*	-2	-5	0	2	-42	3	7
Cc1ccccc1C(=O)NC1CCN(CC(=O)NCc2ccc(F)cc2)CC1	-4	-7	6	2	-4	10	x	x
COc1ccc(N2C(=S)N=C(Nc3cccc(C)c3)C23CCCCC3)cc1	24*	1	5	-1	-1	-12	9.6*	8
O=[N+]([O-])c1ccc(N=Nc2c(O)[nH]c3ccc(F)cc23)cc1	18*	-3	10	-3	-15	-47	10*	1
O=C(COC(=O)c1cccc(-n2cnnn2)c1)c1ccc(F)cc1	-2	0	8	-1	-3	-45	x	x
O=C(NCC(=O)N1CCN(C/C=C/c2ccccc2)CC1)c1ccc(OC(F)F)cc1	0	1	0	0	-5	18	x	x
COC(=O)c1oc2c(c1C)C(=O)CCC2	-3	-2	4	-2	-5	-9	x	x
O=C(Nc1ccccc1)Nc1nnc(CSCc2ccccc2Cl)s1	11*	0	3	-1	2	-5	3	4
O=C(Cc1cccs1)Nc1nc2ccccc2s1	0	-4	2	1	-2	-89	x	x
COc1cccc(CN2CC(C(=O)N(C)Cc3nc(C)cs3)CCC2=O)c1 (centres undefined)	-2	x	-1	-2	0	15	x	x
COc1ccc(/C=C/C(=O)NCc2c(C)nn(C)c2C)cc1COc1ccc(Br)cc1	12*	1	-4	0	2	-16	1	3
CCOC(=O)Cc1csc(N/N=C/c2cccc([N+](=O)[O-])c2)n1	14*	3	-4	1	3	17	0	10
CCOc1ccc(NC(=O)NN2C(C)CCCC2C)cc1 (centres undefined)	-3	x	2	1	2	3	x	x
Nc1nnc(SCCCC(=O)c2ccc(Br)cc2)s1	-1	-1	-1	-2	-5	5	x	x
CC/C(=N/Nc1cccc(C)c1)c1cnnc(SC)n1	21*	-1	-16	0	-12	-3	4	4
C=C[C@@](C)(O)CC[C@@H]1[C@@]2(C)CCCC(C)(C)[C@@H]2CC[C@@]1(C)O	7	-1	7	0	1	8	x	x
FC(F)Sc1ccc(NC(=S)NC(c2ccccc2)c2ccccc2)cc1	9.6*	5	13	-1	1	-15	4	9
Cc1ccc(CN2CC(C(=O)Nc3nnc(SCc4c(Cl)cccc4Cl)s3)CC2=O)cc1 (centres undefined)	29*	-1	2	2	-2	-17	8	4
O=C(Nc1ccc(-c2noc(COc3ccccc3Cl)n2)cc1)c1ccco1	27*	-4	0	-2	0	-76	8	5
CCCCC(=O)Nc1sc2c(c1C(=O)OCC)CCC(C=O)=C2Cl	10*	3	15	x	x	8	7	5
Cc1ccc(CSCC(=O)N/N=C/c2ccc(OCC(=O)Nc3ccc(C)cc3)cc2)cc1	16*	-3	4	0	-4	-9	4	5
Cc1cc(C)n2c(SCC(=O)NCc3ccco3)nnc2n1	0	2	-1	1	-1	-8	x	x
Cc1cc(NC(=O)c2cccc(COc3ccc(Br)cc3)c2)no1	12*	-3	-7	0	-1	-187	12*	4
O=C(Nc1ccccc1)N1CCC(O)(c2cccc(C(F)(F)F)c2)CC1	2	3	-1	-1	1	13	x	x
CC1(C)Oc2ccc3ccc(=O)oc3c2/C(=C/Nc2ccccc2)C1=O	9.8*	1	21	-2	6	-8	3	3
SMILES	MC4R ag barr	NR2E3 ag-1	MC4R antag cAMP	PG9 Ab binder	Rev-erbA mod	NR2E3 ag-2	MC4R barr conf	MOR-DOR barr ag
O=C(N=C1SC2CS(=O)(=O)CC2N1c1ccc(F)c(Cl)c1)C1CCCO1 (centres undefined)	-1	0	-4	-1	0	-20	x	x
Cc1cccc(NC(=S)NC(=O)C(c2ccccc2)c2ccccc2)n1	33*	2	-13	-3	1	3	20*	7
O=C(COC(=O)c1ccccc1OC(F)F)Nc1ccc(N2CCCCC2)cc1	11*	-2	-2	-1	5	17	-1	4
Cc1cc(N2CCCCC2)nc(NCc2ccccc2)n1	-1	-2	3	0	0	45	x	x
CCOC(=O)N/N=C\c1ccc(OC/C=C/c2ccccc2)cc1	11*	x	2	1	-2	-55	0	5
COc1ccc(C(=O)Nc2ccc(S(=O)(=O)Nc3cc(C)nc(C)n3)cc2)cc1	-1	-1	17	2	-3	-1	x	x
O=C(NCCCO)c1ccc2nc(-c3ccco3)c(-c3ccco3)nc2c1	0	x	-20	-1	0	19	x	x
CN(Cc1cccc2ccccc12)C(=O)c1cc(COc2c(F)cccc2F)on1	-3	-3	4	-2	1	-40	x	x
OCC[C@@H]1NCc2cc(CO)cc(-c3ccccc3)c21	-1	x	0	-1	6	-15	x	x
CCOC(=O)CNC(=O)C(Cc1ccc2c(c1)OCO2)NC(C)=O (centres undefined)	x	x	x	x	7	x	x	x
O=C(CCNC(=O)c1ccc([N+](=O)[O-])cc1)NC1CCCCCC1	-2	-3	4	0	3	0	x	x
CCCCC(Nc1ncnc2ccccc12)C(=O)O (centres undefined)	-1	0	13	3	-3	-20	x	x
O=C1[C@H]2[C@H](C=CC[C@H]2C(=O)N2CCN(c3ccccc3)CC2)CCN1Cc1ccc(Cl)c(Cl)c1	69*	2	15	1	5	8	15*	4
CCC(C)[C@H](N)c1nnc(SCc2cccc(F)c2)o1 (some centres undefined)	-1	2	-1	-1	-4	-19	x	x
